Measured values taken from ChEMBL document CHEMBL1146231, “Novel semisynthetic derivative of antibiotic Eremomycin active against drug-resistant gram-positive pathogens including Bacillus anthracis” (J Med Chem, 2007).
Converted amounts (≈) assume the structure as drawn. The source made the active and inactive calls. The calls are words filed in the database; no cut-off is given here.

What was measured:
[1] = system: Bacillus anthracis; assay: Antimicrobial activity against Bacillus anthracis HH105-6 isolate; format: functional
[2] = system: Mus musculus; assay: Survival of pulmonary anthrax BALB/c mouse model infected with Bacillus anthracis Ames at 30 mg/kg, sc after 6 days; format: functional; details: 144 h, route subcutaneous
[3] = system: Bacillus anthracis; assay: Antimicrobial activity against Bacillus anthracis HH105-5R isolate; format: functional
[4] = system: Bacillus anthracis; assay: Antimicrobial activity against Bacillus anthracis HH113-6R isolate; format: functional
[5] = system: Bacillus anthracis; assay: Antimicrobial activity against Bacillus anthracis HHT105-5R isolate; format: functional
[6] = system: Mus musculus; assay: Protection against pulmonary anthrax BALB/c mouse model infected with Bacillus anthracis at 135 mg/kg, po after 6 days; format: functional; details: 144 h
[7] = system: Bacillus anthracis; assay: Antimicrobial activity against Bacillus anthracis HH105-5 isolate; format: functional
[8] = system: Bacillus anthracis; assay: Protection against Bacillus anthracis challenged BALB/c mouse at 106 mg/kg, iv after 3 days; format: functional, organism-based; set-up: dose 106 mg/kg
[9] = system: Mus musculus; assay: Survival of BALB/c mouse pulmonary challenged with Bacillus anthracis at 114 mg/kg, po; format: functional
[10] = system: Enterococcus faecalis; assay: Antimicrobial activity against vancomycin-resistant Enterococcus faecalis 560 isolate; format: functional
Procedure, shortened: (§1)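 MICs were run by broth microdilution as recommended by NCCLS, in cation-adjusted Mueller-Hinton broth. Compound was serially diluted 2-fold, over a final range of 64 to 0.03 µg/mL after inoculation.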

[11] = system: Staphylococcus epidermidis; assay: Antimicrobial activity against Staphylococcus epidermidis 533 isolate; format: functional; procedure, shortened: as §1
[12] = system: Staphylococcus aureus; assay: Antimicrobial activity against glycopeptide intermediate resistant Staphylococcus aureus 3798 isolate; format: functional; procedure, shortened: as §1
[13] = system: Enterococcus faecalis; assay: Antimicrobial activity against vancomycin-susceptible Enterococcus faecalis 559 isolate; format: functional; procedure, shortened: as §1
[14] = system: Staphylococcus aureus; assay: Antimicrobial activity against glycopeptide intermediate resistant Staphylococcus aureus 3793 isolate; format: functional; procedure, shortened: as §1
[15] = system: Enterococcus faecium; assay: Antimicrobial activity against vancomycin-resistant Enterococcus faecium 569 isolate; format: functional; procedure, shortened: as §1
[16] = system: Staphylococcus haemolyticus; assay: Antimicrobial activity against Staphylococcus haemolyticus 602 isolate; format: functional; procedure, shortened: as §1
[17] = system: Enterococcus faecium; assay: Antimicrobial activity against vancomycin-susceptible Enterococcus faecium 568 isolate; format: functional; procedure, shortened: as §1
[18] = system: Bacillus anthracis; assay: Protection against Bacillus anthracis challenged BALB/c mouse at 50 mg/kg, iv; format: functional, organism-based; set-up: dose 50 mg/kg
[19] = system: Mus musculus; assay: Survival of BALB/c mouse infected with Staphylococcus aureus PGO#172 assessed as mortality at 50 mg/kg, iv; format: functional, organism-based; set-up: dose 50 mg/kg
Procedure, shortened: (§2)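 Mice received a lethal dose of S. aureus PGO#172 (ATCC#29213) by intraperitoneal injection. They were treated with an iv bolus at 1, 5, 10, 25 or 50 mg/kg, in groups of five. Mortality was the endpoint, and ED50 was derived from the dose-response.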

[20] = system: Bacillus anthracis; assay: Protection against Bacillus anthracis challenged BALB/c mouse at 25 mg/kg, iv; format: functional, organism-based; set-up: dose 25 mg/kg
[21] = system: Mus musculus; assay: Survival of BALB/c mouse infected with Staphylococcus aureus PGO#172 assessed as mortality at 1 mg/kg, iv; format: functional, organism-based; set-up: dose 1 mg/kg; procedure, shortened: as §2

SMILES	MIC [10]	MIC [11]	MIC [12]	MIC [13]	MIC [14]	MIC [15]	MIC [16]	MIC [17]	other results
O=C(O)c1cn(C2CC2)c2cc(N3CCNCC3)c(F)cc2c1=O [CIPROFLOXACIN]	–	–	–	–	–	–	–	–	MIC [1]: 32 µg/mL (≈ 96.6 µM); survival at 30 mg/kg [2]: 75%; MIC [3]: 4 µg/mL (≈ 12.1 µM); MIC [4]: 4 µg/mL (≈ 12.1 µM); MIC [5]: 8 µg/mL (≈ 24.1 µM); survival at 135 mg/kg [6]: 75%; MIC [7]: 8 µg/mL (≈ 24.1 µM); Activity [8]: Active; survival at 114 mg/kg [9]: 87.5%
CN[C@H](CC(C)C)C(=O)N[C@H]1C(=O)N[C@@H](CC(N)=O)C(=O)N[C@H]2C(=O)N[C@H]3C(=O)N[C@H](C(=O)N[C@H](C(=O)O)c4cc(O)cc(O)c4-c4cc3ccc4O)[C@H](O[C@@H]3C[C@@](C)(N)[C@H](O)[C@@H](C)O3)c3ccc(cc3)Oc3cc2cc(c3O[C@H]2O[C@@H](CO)[C@H](O)[C@@H](O)[C@@H]2O[C@H]2C[C@](C)(N)[C@@H](O)[C@H](C)O2)Oc2ccc(cc2Cl)[C@H]1O [EREMOMYCIN]	> 128 µg/mL	0.25 µg/mL (≈ 0.16 µM)	8 µg/mL (≈ 5.13 µM)	0.5 µg/mL (≈ 0.321 µM)	8 µg/mL (≈ 5.13 µM)	> 128 µg/mL	0.25 µg/mL (≈ 0.16 µM)	0.5 µg/mL (≈ 0.321 µM)	–
CN[C@H](CC(C)C)C(=O)N[C@H]1C(=O)N[C@@H](CC(N)=O)C(=O)N[C@H]2C(=O)N[C@H]3C(=O)N[C@H](C(=O)N[C@H](C(=O)NC4C5CC6CC(C5)CC4C6)c4cc(O)cc(O)c4-c4cc3ccc4O)[C@H](O)c3ccc(c(Cl)c3)Oc3cc2cc(c3O[C@H]2O[C@@H](CO)[C@H](O)[C@@H](O)[C@@H]2O[C@H]2C[C@@](C)(N)C(O)[C@@H](C)O2)Oc2ccc(cc2Cl)[C@H]1O (some centres not stated)	64 µg/mL (≈ 40.4 µM)	1 µg/mL (≈ 0.632 µM)	4 µg/mL (≈ 2.53 µM)	0.5 µg/mL (≈ 0.316 µM)	4 µg/mL (≈ 2.53 µM)	64 µg/mL (≈ 40.4 µM)	1 µg/mL (≈ 0.632 µM)	0.5 µg/mL (≈ 0.316 µM)	–
CN[C@H](CC(C)C)C(=O)N[C@H]1C(=O)N[C@@H](CC(N)=O)C(=O)N[C@H]2C(=O)N[C@H]3C(=O)N[C@H](C(=O)N[C@H](C(=O)NCC4C5CC6CC(C5)CC4C6)c4cc(O)cc(O)c4-c4cc3ccc4O)[C@H](O[C@@H]3C[C@@](C)(N)[C@H](O)[C@@H](C)O3)c3ccc(cc3)Oc3cc2cc(c3O[C@H]2O[C@@H](CO)[C@H](O)[C@@H](O)[C@@H]2O[C@H]2C[C@](C)(N)[C@@H](O)[C@H](C)O2)Oc2ccc(cc2Cl)[C@H]1O (some centres not stated)	16 µg/mL (≈ 9.38 µM)	0.5 µg/mL (≈ 0.293 µM)	2 µg/mL (≈ 1.17 µM)	1 µg/mL (≈ 0.586 µM)	1 µg/mL (≈ 0.586 µM)	16 µg/mL (≈ 9.38 µM)	0.5 µg/mL (≈ 0.293 µM)	0.5 µg/mL (≈ 0.293 µM)	–
CN[C@H](CC(C)C)C(=O)N[C@H]1C(=O)N[C@@H](CC(N)=O)C(=O)N[C@H]2C(=O)N[C@H]3C(=O)N[C@H](C(=O)N[C@@H](C(=O)NC45CC6CC(CC(C6)C4)C5)c4cc(O)cc(O)c4-c4cc3ccc4O)[C@H](O[C@@H]3C[C@@](C)(N)[C@H](O)[C@@H](C)O3)c3ccc(cc3)Oc3cc2cc(c3O[C@H]2O[C@@H](CO)[C@H](O)[C@@H](O)[C@@H]2O[C@H]2C[C@](C)(N)[C@@H](O)[C@H](C)O2)Oc2ccc(cc2Cl)[C@H]1O	–	–	–	–	–	–	–	–	Activity [18]: Active; Activity [19]: Active; Activity [20]: Active; Activity [21]: inactive
